The structures appear in SMILES notation.

A short description of experiment [1]: Ratio of receptor binding affinities of [3H]5-HT vs [125I]-RTI 55 uptake.
Experiment [2] has as its target T1, Sodium-dependent dopamine transporter (Rattus norvegicus, UniProt P23977). Nature of the experiment: Compound was tested for binding against Dopamine transporter using radioligand as […].
Experiment [3] has as its target Sodium-dependent serotonin transporter (Rattus norvegicus, UniProt P31652). The experiment can be described thus: Inhibition of [3H]5-HT reuptake at rat serotonin transporter. In short, it runs like this: (§1)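 Uptake into synaptosomes in Krebs-phosphate buffer, pH 7.4, with ascorbic acid 1 mg/mL and pargyline 50 µM. Final tracer was 5 nM [3H]DA or 2 nM [3H]5HT. Incubated at 25 °C for 15 min (DA) or 30 min (5HT), then filtered and filter tritium counted. IC50 derived.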

Experiment [4] concerns the target Monoamine transporters; serotonin & dopamine (Rattus norvegicus) (UniProt P31652+P23977). Nature of the experiment: Ratio of binding affinities of Serotonin transporter vs Dopamine transporter reuptake. Format: protein assay. The method in brief: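 Ratio is the IC50 for [3H]5HT reuptake over the IC50 for [3H]DA reuptake. Both were measured in synaptosomes at 25 °C: 2 nM [3H]5HT for 30 min and 5 nM [3H]DA for 15 min, in Krebs-phosphate buffer, pH 7.4, with pargyline and ascorbic acid.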

For experiment [5], the target named is T1, Sodium-dependent dopamine transporter. The experiment can be described thus: Binding against Dopamine transporter using radioligand as [3H]GBR 12935.
Experiment [6] shares this target. Nature of the experiment: Inhibition of dopamine DA reuptake. The method in brief: as §1
Experiment [7] shares this target. The experiment can be described thus: Binding affinity against dopamine transporter using radioligand as [3H]GBR 12935. In short, it runs like this:
(§2)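 DAT binding by displacement of 2 nM [3H]GBR 12935 or 0.01 nM [125I]RTI 55. Drugs were in 55.2 mM sodium phosphate buffer, pH 7.4, with 1 mg/mL BSA; radioligand was in the same buffer with chymostatin, leupeptin, EDTA and EGTA. Incubated in triplicate for 18-24 h at 4 °C to equilibrium, then filtered over polyethylenimine-presoaked GF/B filters. IC50 derived.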

Experiment [8] has the same target. The experiment can be described thus: Compound was tested for binding affinity against dopamine transporter using radioligand as [3H]-RTI 55. In short, it runs like this: as §2

Sodium-dependent serotonin transporter, sequence (P31652 whole entry): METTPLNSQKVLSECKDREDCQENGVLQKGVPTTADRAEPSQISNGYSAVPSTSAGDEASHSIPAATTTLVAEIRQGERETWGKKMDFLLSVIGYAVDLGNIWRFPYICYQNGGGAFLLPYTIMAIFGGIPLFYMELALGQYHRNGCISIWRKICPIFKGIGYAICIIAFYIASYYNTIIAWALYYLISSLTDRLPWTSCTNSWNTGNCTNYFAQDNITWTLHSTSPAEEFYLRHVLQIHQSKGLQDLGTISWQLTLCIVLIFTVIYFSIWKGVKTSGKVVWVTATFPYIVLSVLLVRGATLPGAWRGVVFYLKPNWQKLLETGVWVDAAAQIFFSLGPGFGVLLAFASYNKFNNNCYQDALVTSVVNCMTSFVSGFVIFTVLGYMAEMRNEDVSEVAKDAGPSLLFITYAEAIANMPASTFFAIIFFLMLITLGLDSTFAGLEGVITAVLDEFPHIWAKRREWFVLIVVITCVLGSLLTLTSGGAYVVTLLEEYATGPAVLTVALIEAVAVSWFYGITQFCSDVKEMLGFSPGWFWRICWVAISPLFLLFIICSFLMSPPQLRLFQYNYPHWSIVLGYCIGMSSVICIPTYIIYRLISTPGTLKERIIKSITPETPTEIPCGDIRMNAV
Monoamine transporters; serotonin & dopamine (Rattus norvegicus), sequence (P23977 whole entry, looked up): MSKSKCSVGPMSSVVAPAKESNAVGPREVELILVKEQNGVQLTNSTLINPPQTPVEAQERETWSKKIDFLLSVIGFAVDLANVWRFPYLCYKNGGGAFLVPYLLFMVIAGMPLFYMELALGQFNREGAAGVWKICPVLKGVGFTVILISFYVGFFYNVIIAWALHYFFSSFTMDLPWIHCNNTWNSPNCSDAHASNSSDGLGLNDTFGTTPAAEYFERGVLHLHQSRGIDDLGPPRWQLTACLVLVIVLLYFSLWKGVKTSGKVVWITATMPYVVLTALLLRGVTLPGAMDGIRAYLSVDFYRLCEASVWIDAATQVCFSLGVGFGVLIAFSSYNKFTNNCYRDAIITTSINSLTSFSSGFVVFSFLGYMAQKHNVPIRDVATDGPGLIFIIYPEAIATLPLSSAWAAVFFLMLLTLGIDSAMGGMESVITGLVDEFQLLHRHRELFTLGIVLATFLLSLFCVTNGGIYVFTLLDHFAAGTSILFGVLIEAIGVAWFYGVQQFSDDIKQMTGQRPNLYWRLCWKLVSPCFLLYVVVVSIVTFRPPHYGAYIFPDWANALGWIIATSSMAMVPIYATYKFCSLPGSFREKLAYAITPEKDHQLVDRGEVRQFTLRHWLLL
Monoamine transporters; serotonin & dopamine (Rattus norvegicus), sequence (P31652 whole entry, looked up): as the sequence (P31652 whole entry) above
T1 sequence (P23977 whole entry): as the sequence (P23977 whole entry, looked up) above

As to `c1ccc(C(OCCN2CCN(CCOC(c3ccccc3)c3ccccc3)CC2)c2ccccc2)cc1`, the Ratio in experiment [1] was 7.5; in experiment [4], 1.3. The IC50 in experiment [2] was 1.6 nM; in experiment [3] it was 1710 nM; in experiment [5], 9.3 nM; in experiment [6], 12 nM.

With `C[C@@H]1CN(CCOC(c2ccccc2)c2ccccc2)[C@@H](C)CN1`, the IC50 in experiment [3] was determined as 25300 nM; in experiment [6], 138 nM; in experiment [7] it was 1000 nM. Besides, the Ratio in experiment [4] was 183.

With `C[C@@H]1CN(CCOC(c2ccc(F)cc2)c2ccc(F)cc2)[C@@H](C)CN1C/C=C/c1ccccc1`, the concentration for half-maximal inhibition (IC50) in experiment [3] was determined as 1180 nM; in experiment [5], 23 nM; in experiment [6], 28 nM. The Ratio in experiment [4] came to 42.

On to `Fc1ccc(C(OCCN2CCNCC2)c2ccc(F)cc2)cc1`, for which the IC50 stood at 1400 nM in experiment [3], 104 nM in experiment [5] and 71 nM in experiment [6]. In addition, the Ratio in experiment [4] turned out to be 0.7.

Consider `c1ccc(CCCNC2CCCCN(CCOC(c3ccccc3)c3ccccc3)C2)cc1` (centres undefined), for which the concentration for half-maximal inhibition (IC50) in experiment [3] was 1480 nM; in experiment [6], 9.3 nM; in experiment [7], 20 nM. Moreover, the Ratio in experiment [4] came to 159.

For `Fc1ccc(C(OCCN2CCCN(CCCc3ccccc3)CC2)c2ccc(F)cc2)cc1`, the IC50 came out at 112 nM in experiment [3], 4.4 nM in experiment [5] and 3.4 nM in experiment [6]. For the same compound, the Ratio in experiment [4] is 33.

As to `CNCCN(C)CCOC(c1ccccc1)c1ccccc1`, the values for the IC50 in experiment [3], in experiment [6] and in experiment [7] were > 10000 nM, 545 nM and 834 nM, respectively.

As for `C[C@@H]1CN(CCCc2ccccc2)[C@@H](C)CN1CCCc1ccccc1`, the 50% inhibitory concentration (IC50) stood at 2530 nM in experiment [3], 1330 nM in experiment [6] and 9940 nM in experiment [7]. The Ratio in experiment [4] is 0.1.

In the case of `CN(CCCc1ccccc1)CCN(C)CCOC(c1ccccc1)c1ccccc1`, the IC50 stood at 2450 nM in experiment [3] and 27 nM in experiment [7].

`Fc1ccc(C(OCCN2CCC[C@H]2CNCCCc2ccccc2)c2ccc(F)cc2)cc1`: the concentration for half-maximal inhibition (IC50) is 20100 nM in experiment [3], 104 nM in experiment [5] and 29 nM in experiment [6]. Further, the Ratio in experiment [4] amounted to 693.

In the case of `C[C@@H]1CN(CCOC(c2ccccc2)c2ccccc2)[C@@H](C)CN1C/C=C/c1ccccc1`, the IC50 in experiment [3] is 2680 nM; in experiment [6], 20 nM; in experiment [7], 103 nM. Further, in experiment [4], the Ratio turned out to be 134.

On to `c1ccc(CCCN2CCCN(CCOC(c3ccccc3)c3ccccc3)CC2)cc1`, for which the half-inhibitory concentration (IC50) in experiment [3] came out at 34100 nM; in experiment [6], 7.2 nM; in experiment [7] it was 7.9 nM. In experiment [4], the Ratio turned out to be 4740.

Regarding `c1ccc(CCCN2CCCCN(CCOC(c3ccccc3)c3ccccc3)CC2)cc1`, the 50% inhibitory concentration (IC50) in experiment [3] stood at 1590 nM; in experiment [6], 93 nM; in experiment [7], 864 nM. For the same compound, the Ratio in experiment [4] amounted to 17.

Turning to `CC(C)(CN)CNCCOC(c1ccccc1)c1ccccc1`, the IC50 was > 10000 nM in experiment [3], 453 nM in experiment [6] and 1460 nM in experiment [7].

With `c1ccc(C(OCCN2CCNCC2)c2ccccc2)cc1`, the IC50 in experiment [3] was determined as 9570 nM; in experiment [6], 124 nM; in experiment [7], 110 nM. For the same compound, the Ratio in experiment [4] turned out to be 1.1.

Regarding `c1ccc(CCCNCCCCNCCOC(c2ccccc2)c2ccccc2)cc1`, the values for the IC50 in experiment [3], in experiment [5] and in experiment [6] were 376 nM, 80 nM and 35 nM, respectively. Moreover, in experiment [4], the Ratio worked out at 11.

Regarding `c1ccc(CCCN2CCCCC(NCCOC(c3ccccc3)c3ccccc3)C2)cc1` (centres undefined), the IC50 in experiment [3] stood at 2860 nM; in experiment [6], 57 nM; in experiment [7] it was 74 nM. Besides, the Ratio in experiment [4] came out at 50.

Take `C[C@@H]1CN(CCOC(c2ccc(F)cc2)c2ccc(F)cc2)[C@@H](C)CN1`: the half-maximal inhibitory concentration (IC50) was determined as 44 nM in experiment [8], 8940 nM in experiment [3], 30 nM in experiment [6] and 106 nM in experiment [7]. The Ratio in experiment [4] came out at 298.

With `c1ccc(CCCNC[C@H]2CCCN2CCOC(c2ccccc2)c2ccccc2)cc1`, the figures for the IC50 in experiment [3], in experiment [6] and in experiment [7] were 3210 nM, 127 nM and 747 nM, respectively. The Ratio in experiment [4] was determined as 25.

As for `C[C@@H]1CN(CCOC(c2ccc(F)cc2)c2ccc(F)cc2)[C@@H](C)CN1CCOC(c1ccc(F)cc1)c1ccc(F)cc1`, the IC50 in experiment [3] was found to be 4240 nM; in experiment [6] it was 86 nM; in experiment [7], 36 nM. Further, the Ratio in experiment [4] was 2.4.

Consider `c1ccc(C(OCCN2CCCNCC2)c2ccccc2)cc1`, for which the 50% inhibitory concentration (IC50) in experiment [3] was found to be 14300 nM; in experiment [6], 651 nM; in experiment [7], 1360 nM. Further, the Ratio in experiment [4] came to 22.

Consider `C[C@@H]1CN(CCOC(c2ccccc2)c2ccccc2)[C@@H](C)CN1CCCc1ccccc1`, for which the IC50 in experiment [3] was found to be 1730 nM; in experiment [5] it was 21 nM.

For `c1ccc(CCCN2CCN(CCCc3ccccc3)CC2)cc1`, the IC50 in experiment [3] is 1340 nM; in experiment [5], 7760 nM; in experiment [6], 1640 nM. For the same compound, in experiment [4], the Ratio is 0.2.

Consider `CC(C)(CNCCCc1ccccc1)CNCCOC(c1ccccc1)c1ccccc1`, for which the IC50 came out at 1890 nM in experiment [3], 83 nM in experiment [6] and 169 nM in experiment [7]. The Ratio in experiment [4] is 23.

`Fc1ccc(C(OCCN2CCCNCC2)c2ccc(F)cc2)cc1`: the IC50 in experiment [3] was determined as 2080 nM; in experiment [6], 17 nM; in experiment [7], 143 nM. In addition, the Ratio in experiment [4] was found to be 122.

On to `NCCCCNCCOC(c1ccccc1)c1ccccc1`, for which the half-inhibitory concentration (IC50) stood at 6830 nM in experiment [3] and 9780 nM in experiment [7].

For `Fc1ccc(C(OCCN2CCN(CCOC(c3ccc(F)cc3)c3ccc(F)cc3)CC2)c2ccc(F)cc2)cc1`, the Ratio in experiment [1] worked out at 36.4; in experiment [4], 5.5. In addition, the IC50 worked out at 1.1 nM in experiment [2], 278 nM in experiment [3], 7.3 nM in experiment [5] and 40 nM in experiment [6].

Take `C[C@@H]1CN(CCCc2ccccc2)[C@@H](C)CN1`: the figures for the IC50 in experiment [3], in experiment [5] and in experiment [6] were 12200 nM, > 30000 nM and > 30000 nM, respectively.

Take `C[C@@H]1CN(CCOC(c2ccccc2)c2ccccc2)[C@@H](C)CN1CCOC(c1ccccc1)c1ccccc1`: the figures for the IC50 in experiment [3], in experiment [6] and in experiment [7] were 6220 nM, 35 nM and 33 nM, respectively. In addition, in experiment [4], the Ratio amounted to 1.1.

Take `c1ccc(CCCN2CCNCC2)cc1`: the half-inhibitory concentration (IC50) in experiment [3] is 361 nM; in experiment [5], > 30000 nM; in experiment [6], > 30000 nM.

Regarding `c1ccc(CCCNC[C@@H]2CCCN2CCOC(c2ccccc2)c2ccccc2)cc1`, the IC50 came out at 986 nM in experiment [3], 0.7 nM in experiment [6] and 5.1 nM in experiment [7]. The Ratio in experiment [4] worked out at 1410.

`C[C@@H]1CN(CCOC(c2ccc(F)cc2)c2ccc(F)cc2)[C@@H](C)CN1CCCc1ccccc1`: the results for the half-inhibitory concentration (IC50) in experiment [3], in experiment [5] and in experiment [6] were 459 nM, 40 nM and 15 nM, respectively. Also, the Ratio in experiment [4] came to 31.

As to `C(=C\c1ccccc1)/CN1CCCN(CCOC(c2ccccc2)c2ccccc2)CC1`, the IC50 is 503 nM in experiment [3], 0.6 nM in experiment [6] and 8.6 nM in experiment [7]. The Ratio in experiment [4] was 838.

On to `Fc1ccc(C(OCCN2CCCN(C/C=C/c3ccccc3)CC2)c2ccc(F)cc2)cc1`, for which the results for the half-inhibitory concentration (IC50) in experiment [3], in experiment [5] and in experiment [6] were 234 nM, 2.6 nM and 3.4 nM, respectively. Besides, the Ratio in experiment [4] is 69.

Turning to `CC1(C)CN(CCCc2ccccc2)CCN(CCOC(c2ccccc2)c2ccccc2)C1`, the 50% inhibitory concentration (IC50) in experiment [3] is 3150 nM; in experiment [6], 87 nM; in experiment [7], 286 nM. Also, the Ratio in experiment [4] was found to be 36.

For `Oc1cccc(CCCNC[C@@H]2CCCN2CCOC(c2ccccc2)c2ccccc2)c1`, the IC50 was 857 nM in experiment [3], 31 nM in experiment [6] and 222 nM in experiment [7]. Besides, the Ratio in experiment [4] was 28.

For orientation: IC50 means the concentration that inhibits the measured activity by half. Read a low IC50 as greater potency in that assay.

The values are drawn from ChEMBL document CHEMBL1129408, “Development of novel, potent, and selective dopamine reuptake inhibitors through alteration of the piperazine ring of 1-[2-(diphenylmethoxy)ethyl]-and 1-[2-[bis(4-fluorophenyl)methoxy]ethyl]-4-(3-phenylpropyl)piperazines (GBR 12935 and GBR 12909)” (J Med Chem, 1996).
